Assay results reported in ChEMBL document CHEMBL4622920, “Synthesis and evaluation of heterocycle structures as potential inhibitors of Mycobacterium tuberculosis UGM” (Bioorg Med Chem, 2020).
≈ marks a conversion by molar mass, not a printed value. Calls of active or inactive are those of the source. The calls are words filed in the database; no cut-off is given here.

Columns and labels:
[1] = test system: Mycobacterium tuberculosis; assay: Displacement of UDP-fluorescein from non-reduced form of Mycobacterium tuberculosis UDP-galactopyranose mutase by fluorescence polarization assay relative to control; design: concentration or dose not given beside the values; settings: concentration not given here
Procedure, shortened: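 Single-point fluorescence polarization competition with inhibitor at 1 mM final. Non-reduced recombinant Mt UGM at 580 nM with 18 nM UDP-fluorescein probe. Read at room temperature in sodium phosphate buffer pH 7.0. Reported as percent inhibition; screening also done at 100 µM. Kd followed when inhibition at 1 mM exceeded 30%.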

[2] = Displacement of UDP-fluorescein from non-reduced form of Mycobacterium tuberculosis UDP-galactopyranose mutase by fluorescence polarization assay
Procedure, shortened: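 Recombinant Mt UGM (pET-29b construct) used dialysed and non-reduced at 580 nM. UDP-fluorescein probe at 18 nM. Inhibitors titrated over 0–1 mM. Kd derived from competitive fluorescence polarization. Probe affinity measured by enzyme dilutions in 50 mM sodium phosphate pH 7.0 at room temperature, in triplicate.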

[3] = test system: Mycobacterium tuberculosis; assay: Antitubercular activity against Mycobacterium tuberculosis mc2 6230 assessed as inhibition of bacterial growth incubated for 7 days by broth dilution method; format: functional; settings: mc2 6230, 168 h
Procedure, shortened: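 Pantothenate-auxotrophic Mt mc²6230 grown in 7H9/OADC plus 109 µM pantothenic acid at 37°C without agitation. Broth microdilution started from culture at OD600 0.05. Twofold series covered 1.5–100 µg/ml. Plates were read after 7 days at 37°C. MIC is the lowest concentration with no visible turbidity change. Duplicates were run on three independent occasions.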

[4] = test system: Mycobacterium tuberculosis; assay: Inhibition of reduced form of Mycobacterium tuberculosis UDP-galactopyranose mutase assessed as conversion of UDP-Galf to UDP-Galp at 0.5 mM using UDP-Galf as substrate compound incubated with enzyme at 5 mins after enzyme reduction with sodium dithionite by HPLC analysis relative to control
Procedure, shortened: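 Recombinant Mt UGM (60 nM) in 100 mM NaH₂PO₄ pH 7.4 at room temperature. Enzyme pre-incubated 5 min, then reduced with 12.5 mM sodium dithionite and incubated with or without inhibitor. UDP-α-Galf (25 µM final) added. Samples taken at five times and quenched in liquid N₂. Conversion to UDP-Galp quantified by C18 HPLC with UV detection at 262 nm.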

[5] = test system: Mycobacterium tuberculosis; assay: Antitubercular activity against Mycobacterium tuberculosis mc2 6230 assessed as inhibition of bacterial growth at 30 ng/ml incubated for 7 days by broth dilution method; format: functional, organism-based
Procedure, shortened: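 Mt mc²6230 pantothenate auxotroph grown at 37°C static in 7H9 broth with OADC and 109 µM pantothenic acid. Log-phase culture diluted to OD600 0.05. Compound serially diluted 2-fold from a 10 mg/ml DMSO stock. Plates wrapped and incubated at 37°C for 7 days. Isoniazid served as positive control and DMSO as vehicle control. Growth was read visually as turbidity.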

Row | Compound | inhibition [1] | Kd [2] | also measured
1 | CC1=C(c2cc3ccccc3o2)C(=O)O/C1=C\C(C)C | 0% | – | –
2 | COC(=O)c1cn(Cc2ccccc2)c2ccccc12 | 5.1% | – | –
3 | CC1=C(c2ccncc2)C(=O)O/C1=C\C(C)C | 3% | – | –
4 | O=C(O)C(Cc1ccc(I)cc1)NC1NC(c2ccc(Cl)c(Cl)c2)=CS1 (centres undefined) | – | 8 µM | –
5 | C#CCn1c(C(=O)O)c(I)c2ccccc21 | 7.4% | – | –
6 | CC1=C(c2ccc(-c3ccccc3)cc2)C(=O)O/C1=C\C(C)C | 19.2% | – | –
7 | O=C1O/C(=C/I)Cn2c1c(I)c1cc(F)ccc12 | 19.1% | – | –
8 | CC1=C(c2ccc(F)cc2)C(=O)O/C1=C\C(C)C | 9% | – | –
9 | COC(=O)c1cc2ccccc2[nH]1 | 2% | – | –
10 | C/C(I)=C1/Cn2c(c(I)c3ccccc32)C(=O)O1 | 14.9% | – | –
11 | COc1ccc2cc(C3=C(C)/C(=C/C(C)C)OC3=O)ccc2c1 | 7.4% | – | –
12 | O=C1O/C(=C/I)Cn2c1c(I)c1ccccc12 | 61.6% | 2000 µM | –
13 | COC(=O)c1[nH]c2ccccc2c1I | 11.5% | – | –
14 | O=C1O/C(=C(/I)c2ccccc2)Cn2c1c(I)c1ccccc12 | 22.8% | – | –
15 | C#CCn1c(C(=O)O)c(I)c2cc3c(cc21)OCO3 | 46.2% | 220 µM | –
16 | COC(=O)c1[nH]c2cc3c(cc2c1I)OCO3 | 23.1% | – | –
17 | CC1=C(Br)C(=O)O/C1=C\C(C)C | 7.3% | – | –
18 | C[N+](C)(C)CC(=O)N/N=C/c1ccc(O)c(O)c1 | – | 3 µM | –
19 | CCCCC#C/C=C1\Cn2c(c(I)c3cc4c(cc32)OCO4)C(=O)O1 | – | 58.3 µM | MIC [3]: 3.1 µg/mL (≈ 6.9 µM); inhibition [4]: 60.2%
20 | CCCCC#C/C=C1\Cn2c(c(I)c3ccccc32)C(=O)O1 | – | 66 µM | MIC [3]: 6.2 µg/mL (≈ 15.3 µM); inhibition [4]: 72.9%
21 | C#CCn1c(C(=O)O)c(I)c2cc(OC)ccc21 | 15% | – | –
22 | O=c1ccn([C@@H]2O[C@H](COP(=O)(O)OP(=O)(O)O[C@H]3O[C@@H]([C@H](O)CO)C(F)(F)C3(F)F)[C@@H](O)[C@H]2O)c(=O)[nH]1 | – | 53 µM | –
23 | C#CCn1c(C(=O)OC)cc2cc(F)ccc21 | 0% | – | –
24 | CC1=C(c2ccoc2)C(=O)O/C1=C\C(C)C | 5.2% | – | –
25 | CCCCC#C/C=C1\Cn2c(c(I)c3cc(OC)ccc32)C(=O)O1 | – | 61.3 µM | MIC [3]: 50 µg/mL (≈ 115 µM); inhibition [4]: 95.5%
26 | NNC(=O)c1ccncc1 | – | – | inhibition [5]: Active
